Test results taken from ChEMBL document CHEMBL1131066, “2-Substituted aminopyrido[2,3-d]pyrimidin-7(8H)-ones. structure-activity relationships against selected tyrosine kinases and in vitro and in vivo anticancer activity” (J Med Chem, 1998).
Values joined by “and” are separate entries in the source; they are usually repeats but may differ in a detail not shown here. Equal values may be shown once.

Tests used:
[1] = tested on: SK-OV-3; assay: Difference in days for treated (T) and control (C) SKOV-3 cell tumors to reach 750 mg in mice at 200 mg/kg ip dose, days 20-34 administration; type: functional; conditions: route intraperitoneal
Method in brief: (§1)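 Nude mice (NCr nu/nu), 18–22 g, 6–8 per group, randomized and implanted with serially passaged tumor fragments in the right axilla on day 0. Dosed by average cage weight. Vehicle was 50 mM sodium lactate buffer, pH 4.0, or a 0.5% methyl cellulose suspension for one compound. Cisplatin was given in saline. T − C is the difference in days for treated and control tumors to reach 750 mg.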

[2] = tested on: C6; assay: Weight change of C6 glioma tumor cells in mice at 100 mg/kg peroral dose, days 1-15 administration; type: functional, organism-based; set-up: dose 100 mg/kg; conditions: Mus musculus
Method in brief: (§2)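 Tumor-bearing nude mice (NCr nu/nu, 18–22 g, 6–8 per group) were implanted in the right axilla with tumor fragments on day 0 and dosed by average cage weight. Vehicle was 50 mM sodium lactate pH 4.0, or 0.5% methyl cellulose suspension; cisplatin was given in saline. Host body weight change is given as the maximum treatment-related weight loss.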

[3] = biological target: T1, Platelet-derived growth factor receptor beta (Mus musculus, UniProt P05622); assay: Inhibition of Platelet-derived growth factor receptor (PDGFr)
T1 sequence (P05622 whole entry): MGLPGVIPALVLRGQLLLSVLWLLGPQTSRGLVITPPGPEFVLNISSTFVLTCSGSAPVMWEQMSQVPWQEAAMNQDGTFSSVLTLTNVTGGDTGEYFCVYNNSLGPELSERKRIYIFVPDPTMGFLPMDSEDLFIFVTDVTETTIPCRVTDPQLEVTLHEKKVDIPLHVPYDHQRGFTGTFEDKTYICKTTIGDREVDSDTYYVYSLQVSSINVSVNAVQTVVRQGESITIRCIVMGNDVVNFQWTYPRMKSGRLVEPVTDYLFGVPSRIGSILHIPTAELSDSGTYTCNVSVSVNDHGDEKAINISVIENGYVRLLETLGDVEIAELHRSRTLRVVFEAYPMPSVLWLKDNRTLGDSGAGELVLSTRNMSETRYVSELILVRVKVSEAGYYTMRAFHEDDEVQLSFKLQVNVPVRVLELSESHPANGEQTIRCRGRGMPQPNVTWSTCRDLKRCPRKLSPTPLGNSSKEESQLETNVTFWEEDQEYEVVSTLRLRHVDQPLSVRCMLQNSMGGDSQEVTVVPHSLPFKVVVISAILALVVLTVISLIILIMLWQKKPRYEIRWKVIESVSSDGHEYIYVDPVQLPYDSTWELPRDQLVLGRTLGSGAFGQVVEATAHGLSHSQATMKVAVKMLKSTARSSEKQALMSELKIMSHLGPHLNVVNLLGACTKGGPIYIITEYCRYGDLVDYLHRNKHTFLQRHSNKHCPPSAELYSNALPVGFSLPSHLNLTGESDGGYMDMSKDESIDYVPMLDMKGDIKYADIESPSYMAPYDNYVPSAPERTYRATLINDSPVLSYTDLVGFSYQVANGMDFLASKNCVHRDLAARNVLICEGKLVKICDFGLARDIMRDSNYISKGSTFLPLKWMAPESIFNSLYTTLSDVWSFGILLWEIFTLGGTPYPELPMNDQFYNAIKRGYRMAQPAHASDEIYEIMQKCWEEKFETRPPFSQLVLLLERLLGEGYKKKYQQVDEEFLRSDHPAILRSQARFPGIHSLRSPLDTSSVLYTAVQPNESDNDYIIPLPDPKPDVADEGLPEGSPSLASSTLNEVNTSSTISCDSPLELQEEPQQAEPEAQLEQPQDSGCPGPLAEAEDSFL
Method in brief: (§3)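 Recombinant kinases (PDGFr-β, FGFr-1, c-Src), enzyme inhibition IC50. Mean of at least two separate determinations, each done in triplicate; replicate values typically varied under 30%.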

[4] = tested on: COLO 205; assay: Difference in days for treated (T) and control (C) COLO 205 cell tumors to reach 750 mg in mice at 200 mg/kg ip dose, days 14-28 administration; type: functional, Mus musculus; conditions: route intraperitoneal; method in brief: as §1
[5] = tested on: C6; assay: C6 cell growth in soft agar with continuous treatment; type: functional, cell-based, Rattus norvegicus; conditions: Rattus norvegicus, C6
Method in brief: (§4)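 C6 rat glioma cells (F10 Ham's with 15% horse serum, 2.5% fetal calf serum) exposed 3 days to a concentration series, then plated in soft agar with compound still present at the same concentration; colonies stained and counted after two weeks. IC50; mean of two experiments, each in duplicate.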

[6] = biological target: Epidermal growth factor receptor (Homo sapiens, UniProt P00533); assay: Inhibitory concentration was evaluated against epidermal growth factor receptor (EGFr) tyrosine kinase
Chain of Epidermal growth factor receptor (P00533 whole entry): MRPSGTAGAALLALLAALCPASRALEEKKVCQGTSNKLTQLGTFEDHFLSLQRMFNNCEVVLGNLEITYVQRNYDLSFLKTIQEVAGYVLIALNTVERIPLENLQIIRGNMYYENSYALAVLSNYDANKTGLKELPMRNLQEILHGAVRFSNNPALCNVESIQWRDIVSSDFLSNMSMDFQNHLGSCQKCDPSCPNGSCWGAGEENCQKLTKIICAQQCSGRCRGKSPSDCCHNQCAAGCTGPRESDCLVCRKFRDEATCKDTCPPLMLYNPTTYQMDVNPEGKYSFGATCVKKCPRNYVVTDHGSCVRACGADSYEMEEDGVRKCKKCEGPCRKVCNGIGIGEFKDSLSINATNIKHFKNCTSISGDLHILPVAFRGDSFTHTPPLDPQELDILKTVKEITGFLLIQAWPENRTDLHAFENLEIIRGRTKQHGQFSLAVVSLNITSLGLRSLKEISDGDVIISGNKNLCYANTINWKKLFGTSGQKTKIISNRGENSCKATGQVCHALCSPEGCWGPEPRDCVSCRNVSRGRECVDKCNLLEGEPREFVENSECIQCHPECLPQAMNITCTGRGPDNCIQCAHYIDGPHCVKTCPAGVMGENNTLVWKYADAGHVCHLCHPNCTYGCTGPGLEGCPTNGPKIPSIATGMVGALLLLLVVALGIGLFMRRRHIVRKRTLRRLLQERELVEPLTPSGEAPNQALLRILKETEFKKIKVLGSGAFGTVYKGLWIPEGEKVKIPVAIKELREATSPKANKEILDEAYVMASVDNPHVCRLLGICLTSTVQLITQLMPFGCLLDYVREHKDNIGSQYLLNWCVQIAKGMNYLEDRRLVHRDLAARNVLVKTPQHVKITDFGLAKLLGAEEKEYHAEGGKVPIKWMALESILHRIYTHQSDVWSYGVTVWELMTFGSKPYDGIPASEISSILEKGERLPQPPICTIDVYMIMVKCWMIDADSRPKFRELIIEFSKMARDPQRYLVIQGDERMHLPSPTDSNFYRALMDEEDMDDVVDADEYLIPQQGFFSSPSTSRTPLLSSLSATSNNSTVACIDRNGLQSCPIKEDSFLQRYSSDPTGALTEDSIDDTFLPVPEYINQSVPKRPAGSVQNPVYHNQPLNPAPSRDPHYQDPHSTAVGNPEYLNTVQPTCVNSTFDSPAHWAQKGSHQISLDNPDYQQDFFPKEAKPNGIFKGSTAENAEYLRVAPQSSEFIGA

[7] = tested on: HT-29; assay: Net reduction in tumor burden between first and last treatments of HT-29 cell tumors in mice at 200 mg/kg ip dose, days 15-29 administration; type: functional, Mus musculus; conditions: route intraperitoneal
Method in brief: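 NCr nu/nu nude mice (18–22 g, 6–8 per group, randomized) had tumor fragments, kept by serial passage in nude mice, implanted in the right axilla on day 0. Mice were dosed by average cage weight on the listed days, over a range from toxic to ineffective doses. Vehicle was 50 mM sodium lactate pH 4.0 or 0.5% methyl cellulose suspension. Net log cell kill was taken between first and last treatments.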

[8] = tested on: C6; assay: C6 cell growth in soft agar with discontinued treatment; type: functional, cell-based, Rattus norvegicus; conditions: Rattus norvegicus, C6
Method in brief: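 C6 rat glioma cells given 3-day exposure to a concentration series, then washed free of inhibitor and plated in drug-free soft agar; colonies stained and counted after two weeks. IC50; mean of two experiments, each in duplicate.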

[9] = biological target: T2, Platelet-derived growth factor receptor (Mus musculus, UniProt P05622+P26618); assay: (§5) Inhibition of Platelet-derived growth factor receptor autophosphorylation in NIH3T3 cells; type: functional, cell-based
Method in brief: (§6)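 Serum-starved 24 h (C6 rat glioma; PDGF-B-transfected NIH3T3), incubated 2 h with a range of concentrations, then stimulated 5 min with 25 ng/mL PDGF-BB. Lysates or immunoprecipitates Western blotted with antiphosphotyrosine antibody, ECL detection. IC50.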

[10] = tested on: C6; assay: C6 glioma cell growth in soft agar with continuous treatment; type: functional, cell-based; conditions: Rattus norvegicus; method in brief: as §4
[11] = biological target: Proto-oncogene tyrosine-protein kinase Src (Gallus gallus, UniProt P00523); assay: Inhibition of avian c-Src tyrosine kinase
[12] = tested on: HT-29; assay: Difference in days for treated (T) and control (C) HT-29 cell tumors to reach 750 mg in mice at 200 mg/kg ip dose, days 15-29 administration; type: functional, Mus musculus; conditions: route intraperitoneal; method in brief: as §1
[13] = tested on: COLO 205; assay: Weight change of COLO 205 cell tumors in mice at 200 mg/kg ip dose, days 14-28 administration; type: functional, Mus musculus; conditions: route intraperitoneal; method in brief: as §2
[14] = tested on: C6; assay: C6 glioma cell growth in soft agar with discontinued treatment; type: functional, cell-based; conditions: Rattus norvegicus
Method in brief: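 C6 rat glioma cells (F10 Ham's, 15% horse serum, 2.5% fetal calf serum) exposed to a range of concentrations for 3 days, washed free of inhibitor, plated in drug-free soft agar. Colonies stained and counted after two weeks. IC50; mean of two experiments, each in duplicate.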

[15] = tested on: Mus musculus; assay: Difference in days for treated (T) and control (C) PDGF-transfected mouse fibroblast tumors to reach 750 mg in mice at 100 mg/kg peroral dose, days 1-15 administration; type: functional; conditions: route intraperitoneal, in the assay text read “intraperitoneal” for “peroral”; method in brief: as §1
[16] = biological target: T2, Platelet-derived growth factor receptor; assay: as §5; type: functional, cell-based; method in brief: as §6; remark: listed apart in the source
[17] = biological target: T3, Platelet-derived growth factor receptor (PDGFr) (Rattus norvegicus, UniProt P20786+Q05030); assay: Inhibition of PDGF-induced autophosphorylation of PDGF-R in C6 cells
[18] = biological target: Proto-oncogene tyrosine-protein kinase Src (Homo sapiens, UniProt P12931); assay: Inhibition of c-Src tyrosine kinase; method in brief: as §3
Chain of Proto-oncogene tyrosine-protein kinase Src (Homo sapiens, UniProt P12931) (P12931 2-536 limits assumed): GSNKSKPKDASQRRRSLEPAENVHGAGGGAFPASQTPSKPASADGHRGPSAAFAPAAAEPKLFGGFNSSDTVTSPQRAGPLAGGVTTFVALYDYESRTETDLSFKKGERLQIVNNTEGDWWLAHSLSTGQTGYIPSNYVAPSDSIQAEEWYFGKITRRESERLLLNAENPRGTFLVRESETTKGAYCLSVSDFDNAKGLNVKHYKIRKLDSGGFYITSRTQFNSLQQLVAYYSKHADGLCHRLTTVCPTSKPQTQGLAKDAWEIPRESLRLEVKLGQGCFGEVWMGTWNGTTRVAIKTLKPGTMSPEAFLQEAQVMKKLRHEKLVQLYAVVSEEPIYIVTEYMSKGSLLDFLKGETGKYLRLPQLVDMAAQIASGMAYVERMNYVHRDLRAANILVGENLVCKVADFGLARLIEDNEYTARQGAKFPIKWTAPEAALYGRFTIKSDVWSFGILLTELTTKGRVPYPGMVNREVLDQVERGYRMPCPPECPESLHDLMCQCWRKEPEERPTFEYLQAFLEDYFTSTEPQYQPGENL

[19] = biological target: T1, Platelet-derived growth factor receptor beta; assay: Inhibitory concentration was evaluated against Platelet-derived growth factor receptor beta (PDGFr) tyrosine kinase
[20] = tested on: HT-29; assay: Weight change of HT-29 cell tumors in mice at 200 mg/kg ip dose, days 15-29 administration; type: functional, Mus musculus; conditions: route intraperitoneal; method in brief: as §2
[21] = tested on: SK-OV-3; assay: Weight change of SK-OV-3 cell tumors in mice at 200 mg/kg peroral dose, days 20-34 administration; type: functional; conditions: route intraperitoneal, in the assay text read “intraperitoneal” for “peroral”
[22] = tested on: C6; assay: Difference in days for treated (T) and control (C) C6 glioma cell tumors to reach 750 mg in mice at 100 mg/kg peroral dose, days 1-15 administration; type: functional, Mus musculus; conditions: route oral; method in brief: as §1
[23] = tested on: Mus musculus; assay: Net reduction in tumor burden between the first and last treatments of PDGF-transfected fibroblast cells in mice at 100 mg/kg intraperitoneal dose, days 1-15 administration
[24] = biological target: T3, Platelet-derived growth factor receptor (PDGFr); assay: Inhibition of Platelet-derived growth factor receptor autophosphorylation in C6 cells; type: functional, cell-based; method in brief: as §6
[25] = tested on: C6; assay: (§7) Inhibition of C6 cell proliferation in sulforhodamine B assay; type: functional, cell-based; conditions: Rattus norvegicus
Method in brief: (§8)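 C6 rat glioma cells (F10 Ham's, 15% horse serum, 2.5% fetal calf serum) seeded and allowed 24 h to attach, then given serial 2-fold compound dilutions; 4 d at 37 °C, 5% CO2; growth read by sulforhodamine B staining. IC50; mean of two experiments, each in triplicate.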

[26] = tested on: C6; assay: as §7; type: functional, cell-based, Rattus norvegicus; conditions: Rattus norvegicus, C6; method in brief: as §8
[27] = tested on: NIH3T3; assay: Inhibition of NIH3T3 proliferation by sulforhodamine B assay; type: functional, cell-based, Mus musculus; conditions: nih3t3

Cn1c(=O)c(-c2c(Cl)cccc2Cl)cc2cnc(Nc3ccccc3)nc21
T-C [1]: -0.4 days | Weight change [2]: Weight gain | IC50 [3]: 400 nM | T-C [4]: -3.2 days | IC50 [5]: 1100 nM | IC50 [6]: 260 nM | Net cell kill [7]: -0.5 log10 | IC50 [8]: 2900 nM | IC50 [9]: 20 nM | IC50 [10]: 1100 nM | IC50 [11]: 20 nM | T-C [12]: 1.1 days | Weight change [13]: -2 g | IC50 [14]: 2900 nM | T-C [15]: 1.7 days | IC50 [16]: 20 nM | IC50 [17]: 38 nM | IC50 [18]: 17 nM | IC50 [19]: 400 nM | Weight change [20]: -2 g | Weight change [21]: -2 g | T-C [22]: -1.1 days | Net cell kill [23]: -2.1 log10 | IC50 [24]: 38 nM | IC50 [25]: 1800 nM | IC50 [26]: 1800 nM | IC50 [27]: 105 nM and 410 nM
